In ChEMBL document CHEMBL4152213, “Synthesis and biological evaluation of 2,5-disubstituted furan derivatives as P-glycoprotein inhibitors for Doxorubicin resistance in MCF-7/ADR cell” (Eur J Med Chem, 2018):
pEC50: −log10 of the molar value.

Assays:
Format in all cases: cell-based
[1] = Inhibition of P-gp in human MCF7/ADR cells assessed as cell viability after 48 hrs by MTT assay; details: NCI/ADR-RES
How it was run: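 MTT assay in MCF-7/ADR cells: cells incubated 48 h with or without compounds, then 5 mg/mL MTT added for 3–4 h at 37 °C, 5% CO2. Formazan dissolved in EtOH/DMSO (1:1), OD at 570 and 650 nm. Data are the mean of three independent determinations of triplicate samples.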

Homo sapiens [2] = species on record: Homo sapiens; test: Inhibition of P-gp in human MCF7/ADR cells assessed as increase in intracellular accumulation of doxorubicin at 20 uM after 2 days by fluorescence assay relative to doxorubicin alone
How it was run: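 MCF-7/ADR cells exposed to compounds at 20 μM for 2 days, with Doxorubicin 50 μM added on the second day. Cells trypsinized, washed twice in ice-cold PBS pH 7.4, kept on ice under 1 h, then cellular Doxorubicin fluorescence measured by flow cytometry. Doxorubicin-only cells set as 100% and untreated autofluorescence as 0%. Expressed as fold accumulation; three independent determinations in triplicate.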

NCI/ADR-RES = test: Cytotoxicity against human MCF7/ADR cells at 100 uM after 24 to 48 hrs by MTT assay relative to control
How it was run: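 MCF-7/ADR cells (RPMI 1640, 10% FBS, 37 °C, 5% CO2) exposed to compounds alone at 100 μM without Doxorubicin for 24 and 48 h. Viability by MTT: 5 mg/mL MTT, 3–4 h at 37 °C, formazan dissolved in EtOH/DMSO 1:1, OD at 570 and 650 nm. Cytotoxicity taken relative to untreated control.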

Homo sapiens [3] = species on record: Homo sapiens; test: Inhibition of P-gp in human MCF7/ADR cells assessed as assessed as potentiation of doxorubicin-induced antiproliferative activity by measuring doxorubicin antiproliferative activity at 20 uM after 2 days by MTT assay; design: scale not given: the % may be the effect or the level left
How it was run: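 MCF-7/ADR cells plated at 10,000/well, then treated the next day. Compounds at 20 μM plus Doxorubicin 5 μM for 2 days, washed twice, then Doxorubicin alone for 1 day. Read-out by MTT: 0.5 mg/mL, 1 h at 37 °C, DMSO, absorbance 570/630 nm. Growth inhibition given as % of untreated control. Eight wells per treatment; three independent determinations in triplicate.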

Row | SMILES | pEC50 [1] | also measured
1 | COc1ccc(-c2ccc(C(=O)N3CCCc4ccccc43)o2)cc1 | 5.17 | 
2 | COc1cc2c(cc1OC)CN(C(=O)c1ccc(-c3ccccc3)o1)CC2 | 5.17 | 
3 | COc1cc2c(cc1OC)CN(C(=O)c1ccc(-c3ccccc3Cl)o1)CC2 | 5.09 | 
4 | O=C(c1ccc(-c2ccccc2Cl)o1)N1CCc2ccccc2C1 | 4.99 | 
5 | O=C(c1ccc(-c2ccc(F)cc2)o1)N1CCCc2ccccc21 | 4.88 | 
6 | O=C(c1ccc(-c2ccc([N+](=O)[O-])cc2)o1)N1CCCc2ccccc21 | 4.81 | 
7 | COc1ccc(-c2ccc(C(=O)N3CCc4cc(OC)c(OC)cc4C3)o2)cc1 | 6.05 | fold change (FC) (Homo sapiens [2]): 9.2; Activity (NCI/ADR-RES): < 15%; Activity (Homo sapiens [3]): 97.8%
8 | O=C(c1ccc(-c2ccccc2)o1)N1CCc2ccccc2C1 | 5.08 | 
9 | O=C(c1ccc(-c2ccccc2Cl)o1)N1CCCc2ccccc21 | 4.86 | 
10 | COc1cc2c(cc1OC)CN(C(=O)c1ccc(-c3cccc([N+](=O)[O-])c3)o1)CC2 | 4.79 | 
11 | O=C(c1ccc(-c2cccc(Cl)c2)o1)N1CCCc2ccccc21 | 4.76 | 
12 | O=C(c1ccc(-c2cccc([N+](=O)[O-])c2)o1)N1CCc2ccccc2C1 | 4.69 | 
13 | COc1ccc(-c2ccc(C(=O)N3CCc4ccccc4C3)o2)cc1 | 5.26 | 
14 | O=C(c1ccc(-c2ccc(F)cc2F)o1)N1CCCc2ccccc21 | 4.76 | 
15 | O=C(c1ccc(-c2ccccc2[N+](=O)[O-])o1)N1CCCc2ccccc21 | 4.71 | 
16 | O=C(c1ccc(-c2ccc(Br)cc2)o1)N1CCCc2ccccc21 | 5.04 | 
17 | O=C(c1ccc(-c2cccc(F)c2)o1)N1CCc2ccccc2C1 | 4.69 | 
18 | COc1cc2c(cc1OC)CN(C(=O)c1ccc(-c3ccc([N+](=O)[O-])cc3)o1)CC2 | 5.03 | 
19 | O=C(c1ccc(-c2cccc([N+](=O)[O-])c2)o1)N1CCCc2ccccc21 | 4.54 | 
20 | COc1cc2c(cc1OC)CN(C(=O)c1ccc(-c3cccc(Cl)c3)o1)CC2 | 4.83 | 
21 | O=C(c1ccc(-c2c(F)cccc2F)o1)N1CCc2ccccc2C1 | 4.81 | 
22 | COc1ccc(CCN(C)CCCC(C#N)(c2ccc(OC)c(OC)c2)C(C)C)cc1OC (configuration not stated) [VERAPAMIL] | 4.69 | fold change (FC) (Homo sapiens [2]): 3.6; Activity (Homo sapiens [3]): 52.5%
23 | O=C(c1ccc(-c2c(F)cccc2F)o1)N1CCCc2ccccc21 | 4.71 | 

Row | SMILES | pEC50 [1] | also measured
24 | O=C(c1ccc(-c2ccccc2F)o1)N1CCc2ccccc2C1 | 4.83 | 
25 | O=C(c1ccc(-c2ccc(Cl)cc2)o1)N1CCCc2ccccc21 | 5.08 | 
26 | COc1cc2c(cc1OC)CN(C(=O)c1ccc(-c3ccc(C)cc3)o1)CC2 | 5.28 | 
27 | COc1cc2c(cc1OC)CN(C(=O)c1ccc(-c3ccc(F)cc3)o1)CC2 | 5.07 | 
28 | O=C(c1ccc(-c2ccccc2[N+](=O)[O-])o1)N1CCc2ccccc2C1 | 4.82 | 
29 | O=C(c1ccc(-c2ccc(F)cc2F)o1)N1CCc2ccccc2C1 | 4.90 | 
30 | O=C(c1ccc(-c2ccccc2F)o1)N1CCCc2ccccc21 | 4.75 | 
31 | COc1cc2c(cc1OC)CN(C(=O)c1ccc(-c3cccc(F)c3)o1)CC2 | 4.75 | 
32 | O=C(c1ccc(-c2ccc(Cl)cc2)o1)N1CCc2ccccc2C1 | 5.17 | 
33 | COc1cc2c(cc1OC)CN(C(=O)c1ccc(-c3ccc(Cl)cc3)o1)CC2 | 5.49 | fold change (FC) (Homo sapiens [2]): 6.8; Activity (NCI/ADR-RES): < 15%; Activity (Homo sapiens [3]): 89.6%
34 | O=C(c1ccc(-c2ccccc2)o1)N1CCCc2ccccc21 | 4.96 | 
35 | COc1cc2c(cc1OC)CN(C(=O)c1ccc(-c3c(F)cccc3F)o1)CC2 | 4.89 | 
36 | COc1cc2c(cc1OC)CN(C(=O)c1ccc(-c3ccc(Br)cc3)o1)CC2 | 5.36 | fold change (FC) (Homo sapiens [2]): 5; Activity (NCI/ADR-RES): < 15%; Activity (Homo sapiens [3]): 79.8%
37 | O=C(c1ccc(-c2ccc([N+](=O)[O-])cc2)o1)N1CCc2ccccc2C1 | 4.90 | 
38 | O=C(c1ccc(-c2ccc(F)cc2)o1)N1CCc2ccccc2C1 | 4.98 | 
39 | O=C(c1ccc(-c2cccc(F)c2)o1)N1CCCc2ccccc21 | 4.56 | 
40 | Cc1ccc(-c2ccc(C(=O)N3CCc4ccccc4C3)o2)cc1 | 5.09 | 
41 | Cc1ccc(-c2ccc(C(=O)N3CCCc4ccccc43)o2)cc1 | 5.04 | 
42 | COc1cc2c(cc1OC)CN(C(=O)c1ccc(-c3ccccc3F)o1)CC2 | 4.96 | 
43 | O=C(c1ccc(-c2ccc(Br)cc2)o1)N1CCc2ccccc2C1 | 5.11 | 
44 | COc1cc2c(cc1OC)CN(C(=O)c1ccc(-c3ccc(F)cc3F)o1)CC2 | 4.98 | 
45 | COc1cc2c(cc1OC)CN(C(=O)c1ccc(-c3ccccc3[N+](=O)[O-])o1)CC2 | 4.86 | 
46 | O=C(c1ccc(-c2cccc(Cl)c2)o1)N1CCc2ccccc2C1 | 4.74 | 
